These results are taken from paper PMC2577561 (Bioorganic & medicinal chemistry, 2008).

Data set [1] concerns CFTR. Particulars: read-out: IC50, block of CFTR chloride conductance; full block; cited from earlier work.
For data set [2] the following is noted: cited from earlier work.
Data set [3] concerns cholera toxin-induced intestinal fluid secretion. Particulars: in vivo; cited from earlier work.
Data set [4] has as its system FRT cells. The data set is described as follows: Cytotoxicity, crystal violet staining. Format: cell-based. Particulars: 50 μM, 48 h, crystal violet staining vs vehicle-treated cultures. An outline of the steps:
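Confluent FRT monolayers exposed to test compound for 2 days, washed 3 times, fixed for 30 min and stained with 0.5% crystal violet for 10 min. Dye extracted in Sorenson's buffer (0.1 M sodium citrate, 50% ethanol, pH 4.2) and read at 650 nm absorbance. Percent staining from 8 wells per test, referenced to cell-free blanks and vehicle-treated cells.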

Data set [5] relates to MDCK cell model. Particulars: cited from earlier work.
A short description of data set [6]: Solubility in phosphate buffered saline by LC/MS. It counts as physicochemical. Particulars: for Increase of water solubility compared with CFTRinh-172: in saline. Put shortly:
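Saturated solution made by adding DMSO stock to phosphate buffered saline (final DMSO 2%). Sonicated 5 min at 25 °C, shaken 1 h at room temperature, then centrifuged at 15 000 rpm for 1 h. Supernatant quantified by LC/MS peak area against per-compound standard curves (1–15 or 1–100 μM, linear r > 0.998).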

Data set [7] has as its target human wildtype CFTR (Homo sapiens, UniProt P13569). Put plainly: Short-circuit current measurement of CFTR inhibition. It counts as cell-based. Particulars: for CFTR inhibition activity (in words): short-circuit current, statements in running text; for IC50 (μM) / IC50: FRT cells expressing human wildtype CFTR; for IC50: IC50 (μM). Put shortly: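 FRT cells stably expressing human wildtype CFTR, grown on 1 cm2 filters to >1,000 Ω.cm2. Basolateral membrane permeabilized with amphotericin B (250 μg/ml, 30 min). Basolateral buffer in mM: 130 NaCl, 10 Na-HEPES, 10 glucose, pH 7.3. Apical side had 65 mM NaCl swapped for gluconate, giving a Cl− gradient. 37 °C, 95% O2/5% CO2. CFTR activated with 100 μM CPT-cAMP, then inhibitor added at stepped concentrations. Voltage-clamped apical current recorded; IC50 fitted.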

The mark [8] stands for this setting: Table 1, variations in Rings A and C.
Where [9] appears, read: Table 2, variations in Ring B and Linkers 1 and 2.

Several values for one entry are separate records, joined by “and”; a condition that tells them apart may be missing. Equal entries are not always repeated.

In general, IC50 refers to the concentration that inhibits the measured activity by half.

Sequence of human wildtype CFTR (P13569 whole entry): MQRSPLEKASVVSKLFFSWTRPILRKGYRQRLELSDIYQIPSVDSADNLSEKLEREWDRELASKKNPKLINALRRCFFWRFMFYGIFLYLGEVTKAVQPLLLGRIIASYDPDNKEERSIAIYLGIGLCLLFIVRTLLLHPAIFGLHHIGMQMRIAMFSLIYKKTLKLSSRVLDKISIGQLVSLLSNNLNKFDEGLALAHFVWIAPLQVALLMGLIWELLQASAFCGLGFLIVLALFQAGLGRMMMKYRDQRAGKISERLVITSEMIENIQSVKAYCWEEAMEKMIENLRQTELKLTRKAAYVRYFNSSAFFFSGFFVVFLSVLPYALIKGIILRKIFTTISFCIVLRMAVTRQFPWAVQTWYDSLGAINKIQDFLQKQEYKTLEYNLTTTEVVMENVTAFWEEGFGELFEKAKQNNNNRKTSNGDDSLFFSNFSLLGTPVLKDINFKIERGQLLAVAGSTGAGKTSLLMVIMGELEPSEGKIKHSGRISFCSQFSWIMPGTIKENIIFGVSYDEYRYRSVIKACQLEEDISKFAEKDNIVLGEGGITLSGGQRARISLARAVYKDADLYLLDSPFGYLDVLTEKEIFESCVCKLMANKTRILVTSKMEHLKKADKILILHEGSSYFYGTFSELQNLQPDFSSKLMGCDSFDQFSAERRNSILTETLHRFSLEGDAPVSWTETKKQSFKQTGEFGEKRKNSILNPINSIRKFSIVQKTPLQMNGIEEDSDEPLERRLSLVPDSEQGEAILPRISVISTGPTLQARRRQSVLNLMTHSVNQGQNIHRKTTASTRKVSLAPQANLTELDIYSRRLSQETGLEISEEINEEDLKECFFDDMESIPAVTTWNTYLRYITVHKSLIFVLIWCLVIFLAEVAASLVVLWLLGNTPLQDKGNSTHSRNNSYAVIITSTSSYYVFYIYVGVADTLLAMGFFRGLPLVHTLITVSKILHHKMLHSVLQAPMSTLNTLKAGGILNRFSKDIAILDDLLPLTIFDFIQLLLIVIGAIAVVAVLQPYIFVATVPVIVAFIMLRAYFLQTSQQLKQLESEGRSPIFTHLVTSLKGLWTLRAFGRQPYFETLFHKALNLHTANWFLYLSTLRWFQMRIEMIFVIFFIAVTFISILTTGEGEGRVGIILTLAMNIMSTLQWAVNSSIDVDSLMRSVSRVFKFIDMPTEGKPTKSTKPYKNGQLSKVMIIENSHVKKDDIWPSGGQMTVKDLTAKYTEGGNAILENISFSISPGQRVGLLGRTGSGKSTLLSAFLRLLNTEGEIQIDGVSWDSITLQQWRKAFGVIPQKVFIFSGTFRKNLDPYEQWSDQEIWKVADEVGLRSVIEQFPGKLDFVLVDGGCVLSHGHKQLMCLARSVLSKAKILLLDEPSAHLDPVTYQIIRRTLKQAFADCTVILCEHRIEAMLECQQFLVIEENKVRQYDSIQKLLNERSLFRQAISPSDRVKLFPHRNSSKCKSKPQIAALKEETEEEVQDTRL

As to `O=C(O)c1ccc(/C=C2\SC(=S)N(c3cccc(C(F)(F)F)c3)C2=O)cc1` [Compound 5, 4-[[4-Oxo-2-thioxo-3-[3-(trifluoromethyl)phenyl]-5-thiazolidinylidene]methyl]benzoic acid], the IC50 in data set [1] is below 0.5 µM. Also, in data set [2], the “Excretion and metabolism (in words)” value is reported as “renal excretion with minimal metabolism”; the “Toxicity (in words)” value is given as “low toxicity”. The “Cholera toxin-induced intestinal fluid secretion” value in data set [3] is given as “efficacy in reducing cholera toxin-induced intestinal fluid secretion”. For `O=C1/C(=C/c2ccc(-c3nn[nH]n3)cc2)SC(=S)N1c1cccc(C(F)(F)F)c1` [Compound 6, 5-[[4-(2H-Tetrazol-5-yl)phenyl]methylene]-2-thioxo-3-[3-(trifluoromethyl)phenyl]-4-thiazolidinone], the “% Cell viability” value in data set [4] is reported as “reduced”. The “Prevention of cyst formation” value in data set [5] is “substantially better than by CFTRinh-172”. Also, in data set [6] (listed as Tetrazolo-172), the “Increase of water solubility compared with CFTRinh-172” value is > 10 fold and 11 fold. On to `O=C(O)c1ccc(/C=C2\SC(=S)N(c3ccc(F)c(C(F)(F)F)c3)C2=O)cc1` [Compound 8], for which the “CFTR inhibition activity (in words)” value in data set [7] is “intermediate activity”. Take `O=C(O)c1cccc(/C=C2\SC(=S)N(c3ccc(F)c(C(F)(F)F)c3)C2=O)c1` [Compound 11]: the “CFTR inhibition activity (in words)” value in data set [7] is recorded as “intermediate activity”. The same measure, in the same setting: with `Cc1cccc(N2C(=O)/C(=C/c3ccc(C(=O)O)cc3)SC2=S)c1` [Compound 12] the entry was “less active”; with `O=C1/C(=C/c2cc(Br)c(O)c(Br)c2)SC(=S)N1c1cccc(C(F)(F)F)c1` [Compound 14], “modest inhibition activity”.

As for `O=C1/C(=C/c2cc(Br)c(O)c(Br)c2O)SC(=S)N1c1cccc(C(F)(F)F)c1` [Compound 15], the “CFTR inhibition activity (in words)” value in data set [7] is recorded as “modest inhibition activity”. `Cc1c(N2C(=O)/C(=C/c3ccc(C(=O)O)cc3)SC2=S)cccc1C(F)(F)F` [Compound 18, 4-[[4-Oxo-2-thioxo-3-[2-methyl-3-(trifluoromethyl)phenyl]-5-thiazolidinylidene]methyl] benzoic acid]: the “% Cell viability” value in data set [4] is listed as “reduced”. `O=C(O)c1ccc(/C=C2\SC(=S)N(c3ccc(Cl)c(C(F)(F)F)c3)C2=O)cc1` [Compound 24]: the “CFTR inhibition activity (in words)” value in data set [7] is on record as “greatly reduced activity”. The same measure, in the same setting: with `O=C(O)c1ccc(/C=C2\SC(=S)N(c3cc(C(F)(F)F)ccc3Cl)C2=O)cc1` [Compound 30] the entry was “greatly reduced activity”. Same read-out and setting: with `O=C(O)COc1cccc(/C=C2\SC(=S)N(c3cccc(C(F)(F)F)c3)C2=O)c1` [Compound 36] the entry was “substantially reduced CFTR inhibition”. On to `O=C1/C(=C/c2ccc(O)c(O)c2)SC(=S)N1c1cccc(C(F)(F)F)c1` [Compound 38], for which the “IC50 (μM)” value in data set [7] (setting [8]) is “Inactive”. On to `COc1c(Br)cc(/C=C2\SC(=S)N(c3cccc(C(F)(F)F)c3)C2=O)c(O)c1Br` [Compound 39], for which, in data set [7] (setting [8]), the “IC50 (μM)” value is given as “Inactive”.

As to `COc1cc(Br)ccc1/C=C1\SC(=S)N(c2cccc(C(F)(F)F)c2)C1=O` [Compound 40], the “IC50 (μM)” value in data set [7] (setting [8]) was “Inactive”. The same measure, in the same setting: with `COc1ccc(/C=C2\SC(=S)N(c3cccc(C(F)(F)F)c3)C2=O)cc1` [Compound 41] the entry was “Inactive”. Regarding `NC(=O)c1ccc(/C=C2\SC(=S)N(c3cccc(C(F)(F)F)c3)C2=O)cc1` [Compound 42], the “IC50 (μM)” value in data set [7] (setting [8]) is reported as “Inactive”. The same measure, in the same setting: with `O=C(NCCO)c1ccc(/C=C2\SC(=S)N(c3cccc(C(F)(F)F)c3)C2=O)cc1` [Compound 43] the entry was “Inactive”; with `NCCNC(=O)c1ccc(/C=C2\SC(=S)N(c3cccc(C(F)(F)F)c3)C2=O)cc1` [Compound 44], “Inactive”; with `CCOC(=O)c1ccc(/C=C2\SC(=S)N(c3cccc(C(F)(F)F)c3)C2=O)cc1` [Compound 45], “Inactive”. Still for that read-out and setting: with `CC(=O)OCOC(=O)c1ccc(/C=C2\SC(=S)N(c3cccc(C(F)(F)F)c3)C2=O)cc1` [Compound 46] the entry was “Inactive”.

As for `O=C(O)c1ccc(/C=C2\SC(=S)N(Cc3cccc(C(F)(F)F)c3)C2=O)cc1` [Compound 47, 4-[[4-Oxo-2-thioxo-3-[(3-(trifluoromethyl)phenyl)methyl]-5-thiazolidinylidene]methyl] benzoic acid], the “IC50 (μM)” value in data set [7] (setting [9]) is reported as “Inactive”. In the case of `O=C(O)c1ccc(/C=C2\SC(=O)N(c3cccc(C(F)(F)F)c3)C2=O)cc1` [Compound 48, 4-[[3-[3-(trifluoromethyl)phenyl]-2,4-dioxo-5-thiazolidinylidene]methyl]benzoic acid], in data set [7] (short-circuit current assays), the “Reduction of CFTR inhibition potency compared with CFTRinh-172” value is reported as 3.6 fold. Besides, in data set [6], the “Increase of water solubility compared with CFTRinh-172” value is reported as ~ 25 fold. `O=C(O)c1ccc(NC2=C(Cl)C(=O)N(c3cccc(C(F)(F)F)c3)C2=O)cc1` [Compound 50]: the “CFTR inhibition activity (in words)” value in data set [7] was “weak activity”. As to `O=C(O)c1ccc(SC2CC(=O)N(c3cccc(C(F)(F)F)c3)C2=O)cc1` (stereo not drawn) [Compound 51, 4-[[2,5-dioxo-1-[3-(trifluoromethyl)phenyl]-3-pyrrolidinyl]thio]-benzoic acid], in data set [7], the “CFTR inhibition activity (in words)” value is “moderate activity”. Turning to `O=C(O)c1ccc(NC(=S)C2SC(=S)N(c3cccc(C(F)(F)F)c3)C2=O)cc1` (stereo not drawn) [Compound 52, 4-Oxo-[(3-trifluoromethyl)phenyl]-2-thioxo-N-[4-(carboxy)phenyl]-5-thiazolidinethio carboxamide], the “Water solubility (in words)” value in data set [6] is reported as “highly water soluble”. Consider `O=C(O)c1ccc(NC(=S)C2SC(=S)N(c3cccc(C(F)(F)F)c3)C2=O)cc1O` (stereo not drawn) [Compound 53, 4-Oxo-[(3-trifluoromethyl)phenyl]-2-thioxo-N-[(4-carboxy-3-hydroxy)phenyl]-5-thiazolidinethiocarboxamide], for which the concentration for half-maximal inhibition (IC50) in data set [7] (setting [9]) is 11 µM. Further, the “Water solubility (in words)” value in data set [6] is on record as “highly water soluble”. Turning to `O=C1C(C(=S)Nc2ccc(S(=O)(=O)O)cc2)SC(=S)N1c1cccc(C(F)(F)F)c1` (stereo not drawn) [Compound 54], the IC50 in data set [7] (setting [9]) worked out at 25 µM. As to `O=C(O)c1ccc(Nc2nc(-c3cccc(C(F)(F)F)c3)cs2)cc1` [Compound 59], the “CFTR inhibition activity (in words)” value in data set [7] was “weakly active”.

For `O=C(O)c1cc(Nc2nc(-c3cccc(C(F)(F)F)c3)cs2)ccc1O` [Compound 60], the “CFTR inhibition activity (in words)” value in data set [7] is reported as “weakly active”.

Turning to `O=C(O)c1ccc(Nc2nnc(-c3cccc(C(F)(F)F)c3)s2)cc1` [Compound 64, 4-[(5-(3-Trifluoromethylphenyl)-1,3,4-thiadiazol-2-yl)amino]-benzoic acid], in data set [7] (setting [9]), the “IC50 (μM)” value was “Inactive”.

On to `O=C(O)c1ccc(-n2cc(-c3cccc(C(F)(F)F)c3)nn2)cc1` [Compound 68, 4-[4-[3-(trifluoromethyl)phenyl]-1H-1,2,3-triazol-1-yl]-benzoic acid], for which, in data set [7] (setting [9]), the “IC50 (μM)” value is recorded as “Inactive”. On the same count and under the same terms, next, `O=C(O)c1ccc(-n2cc(-c3ccc(C(F)(F)F)cc3)nn2)cc1` [Compound 69]: “Inactive”.
